pIC50: −log10 of the molar value. The source made the active and inactive calls. The rule behind the calls is not given here.
Legend:
[1] = target: T1, Monoacylglycerol lipase ABHD6 (Mus musculus) (UniProt Q8R2Y0); assay: Inhibition of ABHD6 in mouse whole brain membranes at 1 uM incubated for 1 hr by TAMRA-FP probe based competitive activity-based protein profiling assay; assay type: cell membranes; details: Membrane
T1 sequence (whole entry): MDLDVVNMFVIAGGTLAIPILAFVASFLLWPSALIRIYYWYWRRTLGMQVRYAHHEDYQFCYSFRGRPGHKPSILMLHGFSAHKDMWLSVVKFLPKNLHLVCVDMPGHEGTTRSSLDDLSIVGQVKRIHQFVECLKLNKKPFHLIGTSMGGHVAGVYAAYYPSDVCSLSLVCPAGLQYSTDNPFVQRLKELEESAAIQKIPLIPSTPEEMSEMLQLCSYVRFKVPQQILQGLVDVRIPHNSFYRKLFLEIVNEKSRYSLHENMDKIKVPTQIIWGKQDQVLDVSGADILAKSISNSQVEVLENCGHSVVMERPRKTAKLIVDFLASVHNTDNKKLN
Outline: (§1)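 Competitive ABPP on mouse brain membranes (100 µg) treated 1 h with DMSO or inhibitor. TAMRA-FP labelling then ran 1 h at RT (final probe 2 µM). Reaction was quenched with gel loading buffer and proteins resolved by 10% SDS–PAGE for fluorescent band read-out. WWL70 located the ABHD6 band. Gels are representative of two experiments.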

[2] = target: Cannabinoid receptor 2 (Homo sapiens) (UniProt P34972); assay: Agonist activity at human CB2R expressed in CHO cell membranes at 10 uM by [35S]GTPgammaS binding assay; assay type: functional
[3] = target: T2, Monoacylglycerol lipase ABHD6 (Homo sapiens, UniProt Q9BV23); assay: Inhibition of human ABHD6 expressed in HEK293 cells at 1 uM pre-incubated for 10 mins before 2-AG substrate addition followed by rapid 40 fold compound dilution measured after 90 mins by HPLC method; assay type: cell-based
T2 sequence (Q9BV23 whole entry): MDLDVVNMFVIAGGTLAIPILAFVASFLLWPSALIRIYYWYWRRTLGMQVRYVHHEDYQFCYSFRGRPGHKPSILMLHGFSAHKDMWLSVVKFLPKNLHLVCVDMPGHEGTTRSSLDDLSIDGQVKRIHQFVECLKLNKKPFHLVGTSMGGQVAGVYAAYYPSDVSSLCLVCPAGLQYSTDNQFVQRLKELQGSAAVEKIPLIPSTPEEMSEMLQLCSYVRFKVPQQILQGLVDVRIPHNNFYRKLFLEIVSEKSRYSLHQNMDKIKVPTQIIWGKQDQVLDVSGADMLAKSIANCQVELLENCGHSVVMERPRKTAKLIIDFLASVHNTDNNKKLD

[4] = target: Cannabinoid receptor 1 (Rattus norvegicus) (UniProt P20272); assay: Agonist activity at CB1R in rat cerebellar membranes at 10 uM by [35S]GTPgammaS binding assay; assay type: functional, cell membranes; details: Cerebellum, Membrane
Outline: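 Rat cerebellar membranes, [35S]GTPγS binding. Agonist activity is read as % of basal binding. Antagonist activity is read as % of the HU210-evoked response. Compound tested at 10 µM. Values are mean (range), n = 2.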

[5] = target: T3, Lysophosphatidylserine lipase ABHD12 (Mus musculus) (UniProt Q99LR1); assay: Inhibition of ABHD12 in mouse whole brain membranes at 32.5 uM incubated for 1 hr by TAMRA-FP probe based competitive activity-based protein profiling assay; assay type: cell membranes; details: Membrane; outline: as §1
T3 sequence (whole entry): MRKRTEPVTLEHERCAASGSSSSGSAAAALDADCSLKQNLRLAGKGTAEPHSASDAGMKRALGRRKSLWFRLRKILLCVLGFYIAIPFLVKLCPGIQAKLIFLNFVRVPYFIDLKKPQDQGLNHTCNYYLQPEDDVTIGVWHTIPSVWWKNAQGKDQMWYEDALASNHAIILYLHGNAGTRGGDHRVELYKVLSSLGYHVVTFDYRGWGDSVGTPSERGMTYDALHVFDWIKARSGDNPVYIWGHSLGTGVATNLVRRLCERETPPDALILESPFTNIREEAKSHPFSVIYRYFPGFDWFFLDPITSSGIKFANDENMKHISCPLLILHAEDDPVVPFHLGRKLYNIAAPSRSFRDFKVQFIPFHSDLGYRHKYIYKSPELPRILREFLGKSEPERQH

[6] = target: T2, Monoacylglycerol lipase ABHD6; assay: Inhibition of human ABHD6 expressed in HEK293 cells at 1 uM pre-incubated for 10 mins before 2-AG substrate addition followed by rapid 40 fold compound dilution measured after 30 mins by HPLC method; assay type: cell-based
[7] = target: T4, Fatty-acid amide hydrolase 1 (Homo sapiens) (UniProt O00519); assay: Inhibition of human FAAH expressed in COS7 cell membranes at 20 uM pre-incubated for 10 mins before [3H]-AEA substrate addition by liquid scintillation counting; details: COS-7
T4 sequence (whole entry): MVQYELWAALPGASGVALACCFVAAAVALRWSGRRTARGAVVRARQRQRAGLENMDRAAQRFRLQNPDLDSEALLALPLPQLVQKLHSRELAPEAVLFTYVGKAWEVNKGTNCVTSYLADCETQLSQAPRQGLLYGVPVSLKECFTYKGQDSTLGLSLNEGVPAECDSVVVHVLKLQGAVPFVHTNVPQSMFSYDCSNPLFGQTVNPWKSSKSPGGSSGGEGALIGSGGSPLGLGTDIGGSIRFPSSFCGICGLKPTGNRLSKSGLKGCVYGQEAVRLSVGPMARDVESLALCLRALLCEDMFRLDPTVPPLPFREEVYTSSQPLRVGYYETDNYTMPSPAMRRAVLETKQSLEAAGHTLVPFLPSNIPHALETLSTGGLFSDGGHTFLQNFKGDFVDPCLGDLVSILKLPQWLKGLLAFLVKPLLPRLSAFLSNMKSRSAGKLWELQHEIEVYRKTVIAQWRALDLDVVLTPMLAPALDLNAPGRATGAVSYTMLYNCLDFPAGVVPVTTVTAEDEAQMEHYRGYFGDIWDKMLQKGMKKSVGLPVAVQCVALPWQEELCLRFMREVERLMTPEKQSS

[8] = target: T1, Monoacylglycerol lipase ABHD6 (Mus musculus); assay: Inhibition of ABHD6 in mouse whole brain membranes at 10 uM incubated for 1 hr by TAMRA-FP probe based competitive activity-based protein profiling assay; assay type: cell membranes; details: Membrane; outline: as §1
[9] = target: T2, Monoacylglycerol lipase ABHD6; assay: Inhibition of human ABHD6 expressed in HEK293 cells at 1 uM pre-incubated for 10 mins before 2-AG substrate addition followed by rapid 40 fold compound dilution measured after 60 mins by HPLC method; assay type: cell-based
[10] = target: T2, Monoacylglycerol lipase ABHD6; assay: Inhibition of human ABHD6 expressed in HEK293 cells at 1 uM pre-incubated for 10 mins before 2-AG substrate addition followed by rapid 40 fold compound dilution measured after 10 mins by HPLC method; assay type: cell-based

Sequence of Cannabinoid receptor 1 (Rattus norvegicus) (P20272 whole entry): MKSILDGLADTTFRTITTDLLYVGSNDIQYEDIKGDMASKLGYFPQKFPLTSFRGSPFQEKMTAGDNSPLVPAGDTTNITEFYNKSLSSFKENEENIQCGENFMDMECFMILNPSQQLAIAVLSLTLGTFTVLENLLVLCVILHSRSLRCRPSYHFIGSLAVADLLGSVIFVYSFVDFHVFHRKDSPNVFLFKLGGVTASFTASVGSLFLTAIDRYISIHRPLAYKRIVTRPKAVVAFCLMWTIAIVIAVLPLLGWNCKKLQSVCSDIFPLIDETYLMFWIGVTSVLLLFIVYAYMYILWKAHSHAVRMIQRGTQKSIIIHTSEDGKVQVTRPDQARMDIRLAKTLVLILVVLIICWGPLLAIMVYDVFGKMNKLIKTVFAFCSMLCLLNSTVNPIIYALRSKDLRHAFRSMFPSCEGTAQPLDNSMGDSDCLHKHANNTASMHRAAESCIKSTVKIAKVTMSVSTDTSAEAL
Sequence of Cannabinoid receptor 2 (Homo sapiens) (P34972 whole entry): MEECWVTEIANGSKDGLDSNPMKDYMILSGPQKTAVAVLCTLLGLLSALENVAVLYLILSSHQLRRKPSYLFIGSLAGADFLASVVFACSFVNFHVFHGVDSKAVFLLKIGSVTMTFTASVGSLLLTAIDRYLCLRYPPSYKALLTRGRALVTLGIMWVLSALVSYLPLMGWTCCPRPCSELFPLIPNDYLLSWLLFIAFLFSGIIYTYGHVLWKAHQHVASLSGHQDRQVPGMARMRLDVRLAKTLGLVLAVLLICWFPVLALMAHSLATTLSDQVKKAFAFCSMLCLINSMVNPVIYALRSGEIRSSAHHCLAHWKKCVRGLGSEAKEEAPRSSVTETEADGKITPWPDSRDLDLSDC

| inhibition [1] | Activity [2] [%] | pIC50 [3] | Activity [4] [%] | inhibition [5] | pIC50 [6] | inhibition [7] [%] | inhibition [8] | pIC50 [9] | pIC50 [10] | SMILES |
| --- | --- | --- | --- | --- | --- | --- | --- | --- | --- | --- |
| Active |  |  |  |  |  |  |  |  |  | Nc1cccc(Cn2nc(Oc3ccccc3)oc2=O)c1 |
|  | 107 | 5.48 | 96 | Active | 5.42 | 41 | Active | 5.44 | 5.39 | COc1nn(Cc2cccc(N)c2)c(=O)o1 |
